# Test results published in ChEMBL document CHEMBL1833793 (Bioorg Med Chem Lett, 2011).
# Calls of active or inactive are those of the source. No cut-off for these calls is given here.
# Columns and labels:
# [1] = Drug uptake in brain of cPP-induced feeding rat model at 3 mg/kg, po after 6 hrs; assay type: ADME, organism-based; design: dose 3 mg/kg, route oral; conditions: read-out: Drug uptake
# In short: (§1)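 Satellite rats (n = 2/dose) sampled each week alongside the cPP feeding test; Lu-series dosed po at 3, 10 or 30 mg/kg as suspension in 20% HP-β-cyclodextrin; plasma (ng/mL) and brain tissue (ng/g) levels taken at 1, 2, 4, 6 and 24 h post-dose; mean ± SD reported.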
# Rattus norvegicus [2] = assay: Antistress activity against chronic mild stress Sprague-Dawley rat model assessed as increase in sucrose consumption at 10 mg/kg, ip bid measured after 4 weeks; assay type: functional; conditions: route intraperitoneal
# [3] = Tmax in Sprague-Dawley rat at 1 mg/kg, iv and 2 mg/kg, po by HPLC analysis; assay type: ADME, organism-based; conditions: in vivo
# In short: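 Male Sprague–Dawley rats (n = 2) with jugular and carotid cannulae, 200–250 g, dosed 1 mg/kg iv and 2 mg/kg po in crossover after a 24 h washout. Vehicle was 20% beta-cyclodextrin, pH adjusted with methanesulfonic acid. Twelve serial blood samples were taken over 24 h, plasma measured by HPLC-MS/MS, and parameters derived by noncompartmental analysis.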
# [4] = biological target: Voltage-gated inwardly rectifying potassium channel KCNH2 (Homo sapiens, UniProt Q12809); assay: Inhibition of human ERG by patch-clamp assay
# [5] = Plasma concentration in cPP-induced feeding rat model at 30 mg/kg, po after 1 hr; assay type: ADME, organism-based; design: dose 30 mg/kg, route oral
# In short: (§2)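 Satellite rats (n = 2/dose per week), cannulated in the lateral cerebral ventricle for the feeding study, dosed orally at 3, 10 or 30 mg/kg as a suspension in 20% HP-β-cyclodextrin. Plasma was sampled 1, 2, 4, 6 or 24 h after dosing, alongside i.c.v. cPP (0.6 nmol) feeding tests. Values are given as mean with SD.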
# [6] = Drug uptake in brain of cPP-induced feeding rat model at 30 mg/kg, po after 2 hrs; assay type: ADME, organism-based; design: dose 30 mg/kg, route oral; conditions: read-out: Drug uptake; in short: as §1
# [7] = Plasma concentration in cPP-induced feeding rat model at 30 mg/kg, po after 2 hrs; assay type: ADME, organism-based; design: dose 30 mg/kg, route oral; in short: as §2
# [8] = Plasma clearance in Sprague-Dawley rat at 1 mg/kg, iv and 2 mg/kg, po by HPLC analysis; assay type: ADME, organism-based
# In short: (§3)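 Male Sprague-Dawley rats (200–250 g, n = 2) with jugular and carotid cannulae, dosed 1 mg/kg iv and 2 mg/kg po in crossover after 24 h washout. Vehicle was 20% beta cyclodextrin, pH adjusted with methanesulfonic acid to give a solution. Automated serial blood sampling took 12 time points over 24 h. Plasma was quantified by HPLC-MS/MS, with noncompartmental analysis.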
# [9] = Drug uptake in brain of cPP-induced feeding rat model at 10 mg/kg, po after 6 hrs; assay type: ADME, organism-based; design: dose 10 mg/kg, route oral; conditions: read-out: Drug uptake; in short: as §1
# [10] = Volume of distribution at steady state in Sprague-Dawley rat at 1 mg/kg, iv and 2 mg/kg, po by HPLC analysis; assay type: ADME, organism-based; conditions: in vivo, read-out: Vdss; in short: as §3
# [11] = biological target: T1, Neuropeptide Y receptor type 5 (Homo sapiens, UniProt Q15761); assay: Binding affinity to human NPY5 receptor
# T1 sequence (Q15761 whole entry): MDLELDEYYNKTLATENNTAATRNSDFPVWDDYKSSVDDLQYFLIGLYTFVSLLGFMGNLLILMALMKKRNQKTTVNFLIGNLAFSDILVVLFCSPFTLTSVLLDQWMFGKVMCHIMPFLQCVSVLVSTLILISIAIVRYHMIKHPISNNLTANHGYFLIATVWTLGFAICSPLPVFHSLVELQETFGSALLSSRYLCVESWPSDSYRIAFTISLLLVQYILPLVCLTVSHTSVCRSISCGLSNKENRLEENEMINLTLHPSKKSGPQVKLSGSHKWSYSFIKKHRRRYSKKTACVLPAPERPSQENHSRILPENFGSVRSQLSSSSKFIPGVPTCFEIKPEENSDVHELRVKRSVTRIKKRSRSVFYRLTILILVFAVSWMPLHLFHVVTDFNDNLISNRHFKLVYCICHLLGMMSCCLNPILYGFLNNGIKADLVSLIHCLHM
# [12] = Plasma concentration in rat at 10 mg/kg, po after 4 hrs; assay type: ADME, organism-based; design: dose 10 mg/kg, route oral
# In short: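 Single oral dose of 10 mg/kg in rats, two animals. Plasma was sampled at 4 h and the two values averaged. LOQ 2 ng/mL.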
# [13] = Plasma concentration in cPP-induced feeding rat model at 10 mg/kg, po after 6 hrs; assay type: ADME, organism-based; design: dose 10 mg/kg, route oral; in short: as §1
# Brain = assay: Free drug level in brain of cPP-induced feeding rat model; assay type: ADME, tissue-based; conditions: in vivo
# [14] = Plasma protein binding in rat; assay type: ADME, cell-free; conditions: read-out: PPB (converted)
# [15] = Plasma concentration in cPP-induced feeding rat model at 10 mg/kg, po after 4 hrs; assay type: ADME, organism-based; design: dose 10 mg/kg, route oral; in short: as §1
# [16] = Plasma concentration in cPP-induced feeding rat model at 3 mg/kg, po after 1 hr; assay type: ADME, organism-based; design: dose 3 mg/kg, route oral; in short: as §1
# Rattus norvegicus [17] = species on record: Rattus norvegicus; assay: Inhibition of food intake in rat after 24 hrs starvation; assay type: functional, organism-based
# [18] = Volume of distribution at steady state in mouse at 1 mg/kg, iv and 2 mg/kg, po by HPLC analysis; assay type: ADME, organism-based; conditions: in vivo, read-out: Vdss
# [19] = Drug uptake in rat brain at 10 mg/kg, po after 4 hrs; assay type: ADME, organism-based; design: dose 10 mg/kg, route oral; conditions: read-out: Drug uptake
# In short: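 Rat single oral dose of 10 mg/kg, two animals; plasma and brain homogenate levels measured at 4 h and averaged; quantification limit 2 ng/mL plasma, 2 ng/g brain.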
# [20] = Plasma concentration in cPP-induced feeding rat model at 3 mg/kg, po after 6 hrs; assay type: ADME, organism-based; design: dose 3 mg/kg, route oral; in short: as §2
# Cytochrome P450 2C9 = Cytochrome P450 2C9 (Homo sapiens, UniProt P11712); assay: Inhibition of CYP2C9; assay type: ADME
# [21] = Plasma concentration in cPP-induced feeding rat model at 3 mg/kg, po after 2 hrs; assay type: ADME, organism-based; design: dose 3 mg/kg, route oral; in short: as §1
# [22] = Plasma concentration in cPP-induced feeding rat model at 10 mg/kg, po after 2 hrs; assay type: ADME, organism-based; design: dose 10 mg/kg, route oral; in short: as §1
# [23] = Drug uptake in brain of cPP-induced feeding rat model at 10 mg/kg, po after 1 hr; assay type: ADME, organism-based; design: dose 10 mg/kg, route oral; conditions: read-out: Drug uptake; in short: as §1
# [24] = biological target: T2, 5-hydroxytryptamine receptor 1A (Homo sapiens, UniProt P08908); assay: Binding affinity to human 5HT1A receptor
# T2 sequence (P08908 whole entry): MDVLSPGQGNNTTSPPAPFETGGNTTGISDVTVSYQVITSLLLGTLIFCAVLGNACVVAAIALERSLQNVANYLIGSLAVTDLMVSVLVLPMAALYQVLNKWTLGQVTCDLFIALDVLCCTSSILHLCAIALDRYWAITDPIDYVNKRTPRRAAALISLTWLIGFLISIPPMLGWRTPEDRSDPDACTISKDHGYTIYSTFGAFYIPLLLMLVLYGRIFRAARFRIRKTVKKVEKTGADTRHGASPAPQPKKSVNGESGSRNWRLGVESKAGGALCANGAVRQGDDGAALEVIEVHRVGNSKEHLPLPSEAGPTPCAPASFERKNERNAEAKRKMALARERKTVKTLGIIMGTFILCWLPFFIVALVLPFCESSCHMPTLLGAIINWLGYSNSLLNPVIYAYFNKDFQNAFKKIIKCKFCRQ
# Cytochrome P450 2D6 = Cytochrome P450 2D6 (Homo sapiens, UniProt P10635); assay: Inhibition of CYP2D6; assay type: ADME
# Cytochrome P450 2D6, sequence (P10635 whole entry): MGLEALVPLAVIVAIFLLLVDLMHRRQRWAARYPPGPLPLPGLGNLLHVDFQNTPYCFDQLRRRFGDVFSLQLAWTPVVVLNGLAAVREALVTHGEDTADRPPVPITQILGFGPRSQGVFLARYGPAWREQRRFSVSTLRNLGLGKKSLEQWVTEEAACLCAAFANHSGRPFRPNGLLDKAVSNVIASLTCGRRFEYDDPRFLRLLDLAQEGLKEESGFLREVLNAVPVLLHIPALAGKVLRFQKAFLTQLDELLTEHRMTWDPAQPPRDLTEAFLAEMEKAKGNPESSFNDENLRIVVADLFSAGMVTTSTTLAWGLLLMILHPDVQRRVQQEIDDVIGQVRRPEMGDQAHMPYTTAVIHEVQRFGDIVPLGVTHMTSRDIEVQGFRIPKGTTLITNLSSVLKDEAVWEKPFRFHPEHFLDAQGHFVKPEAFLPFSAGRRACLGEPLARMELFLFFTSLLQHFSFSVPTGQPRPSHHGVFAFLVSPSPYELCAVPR
# Voltage-gated inwardly rectifying potassium channel KCNH2, sequence (Q12809 whole entry): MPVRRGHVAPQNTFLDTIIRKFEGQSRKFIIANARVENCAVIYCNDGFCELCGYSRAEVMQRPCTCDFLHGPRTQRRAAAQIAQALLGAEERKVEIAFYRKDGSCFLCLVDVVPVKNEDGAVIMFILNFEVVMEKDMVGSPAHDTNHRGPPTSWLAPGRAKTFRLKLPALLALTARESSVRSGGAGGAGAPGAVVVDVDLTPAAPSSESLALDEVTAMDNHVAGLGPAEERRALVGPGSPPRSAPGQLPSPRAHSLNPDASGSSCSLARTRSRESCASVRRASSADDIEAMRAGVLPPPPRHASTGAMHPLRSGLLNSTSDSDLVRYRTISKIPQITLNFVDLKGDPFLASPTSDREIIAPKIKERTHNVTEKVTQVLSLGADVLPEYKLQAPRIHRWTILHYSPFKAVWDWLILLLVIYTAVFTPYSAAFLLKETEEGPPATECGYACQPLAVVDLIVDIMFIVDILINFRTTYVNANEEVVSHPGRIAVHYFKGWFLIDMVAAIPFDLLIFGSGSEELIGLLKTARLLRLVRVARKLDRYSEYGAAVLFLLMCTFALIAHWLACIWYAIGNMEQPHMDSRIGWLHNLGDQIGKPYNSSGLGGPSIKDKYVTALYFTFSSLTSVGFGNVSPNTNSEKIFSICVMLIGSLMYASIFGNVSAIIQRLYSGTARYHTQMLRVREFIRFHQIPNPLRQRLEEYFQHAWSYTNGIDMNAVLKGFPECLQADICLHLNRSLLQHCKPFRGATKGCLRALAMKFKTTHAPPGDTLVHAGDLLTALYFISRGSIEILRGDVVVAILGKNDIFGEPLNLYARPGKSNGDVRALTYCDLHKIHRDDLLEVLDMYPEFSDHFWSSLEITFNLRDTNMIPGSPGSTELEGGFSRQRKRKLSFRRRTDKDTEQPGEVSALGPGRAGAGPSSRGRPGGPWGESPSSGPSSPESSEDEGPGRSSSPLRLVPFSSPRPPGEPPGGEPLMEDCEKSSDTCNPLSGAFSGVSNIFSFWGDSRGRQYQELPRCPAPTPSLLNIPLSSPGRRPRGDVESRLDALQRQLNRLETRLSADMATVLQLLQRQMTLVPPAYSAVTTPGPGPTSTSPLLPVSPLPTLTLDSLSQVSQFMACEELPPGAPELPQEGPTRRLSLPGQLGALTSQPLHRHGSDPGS
# Cytochrome P450 2C9, sequence (P11712 whole entry): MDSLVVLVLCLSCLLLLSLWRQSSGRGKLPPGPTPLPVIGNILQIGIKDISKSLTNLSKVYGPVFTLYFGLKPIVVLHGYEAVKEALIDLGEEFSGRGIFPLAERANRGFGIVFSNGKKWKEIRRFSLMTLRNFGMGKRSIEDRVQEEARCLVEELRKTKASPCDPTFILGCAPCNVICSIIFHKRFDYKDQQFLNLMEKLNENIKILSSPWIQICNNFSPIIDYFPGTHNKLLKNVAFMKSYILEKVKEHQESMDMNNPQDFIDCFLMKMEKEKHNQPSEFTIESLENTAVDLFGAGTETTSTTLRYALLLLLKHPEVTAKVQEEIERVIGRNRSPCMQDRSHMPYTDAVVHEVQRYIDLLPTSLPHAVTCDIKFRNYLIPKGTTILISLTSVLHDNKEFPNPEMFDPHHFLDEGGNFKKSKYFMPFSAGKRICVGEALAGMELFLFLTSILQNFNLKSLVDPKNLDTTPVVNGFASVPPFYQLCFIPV
smiles,measurement,setting,value
CS(=O)(=O)NC[C@H]1CC[C@H](Nc2nc3c(s2)CCSc2ccccc2-3)CC1,concentration at 6 h,[1],30 ng/g
same,Activity,Rattus norvegicus [2],>10%
same,Tmax,[3],1.9 h
same,IC50,[4],> 10000 nM
same,concentration at 1 h,[5],267 ng/mL
same,concentration at 2 h,[6],319 ng/g
same,concentration at 2 h,[7],337 ng/mL
same,clearance,[8],18.3 mL/min/kg
same,concentration at 6 h,[9],124 ng/g
same,Vd,[10],3.3 L/kg
same,Ki,[11],1.5 nM
same,concentration at 4 h,[12],320 ng/mL
same,concentration at 6 h,[13],46 ng/mL
same,Drug uptake,Brain,0.4 nM
same,fraction unbound,[14],0.006
same,concentration at 4 h,[15],141 ng/mL
same,concentration at 1 h,[16],54 ng/mL
same,inhibition,Rattus norvegicus [17],inactive
same,Vd,[18],3.6 L/kg
same,concentration at 4 h,[19],460 ng/g
same,concentration at 6 h,[20],30 ng/mL
same,IC50,Cytochrome P450 2C9,> 10000 nM
same,concentration at 2 h,[21],87 ng/mL
same,concentration at 2 h,[22],260 ng/mL
same,concentration at 1 h,[23],179 ng/g
same,Ki,[24],478 nM
same,IC50,Cytochrome P450 2D6,> 10000 nM
